# Columns and labels:
# Escherichia coli [1] = assay: Antimicrobial activity against aac(6')-Ib-cr-negative Escherichia coli PU12T harboring wild-type GyrA, GyrB, ParC and qnrS genes by agar dilution method; assay type: functional
# How it was run: (§1)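 MICs were determined by the CLSI agar dilution method (M7-A7) and interpreted against CLSI M100-S17 breakpoints.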
# Citrobacter freundii [2] = assay: Antimicrobial activity against aac(6')-Ib-cr-positive Citrobacter freundii PU55 harboring GyrA T83I, ParC S80I mutant, wild-type GyrB, qnrA genes by agar dilution method; assay type: functional; how it was run: as §1
# Klebsiella pneumoniae [3] = assay: Antimicrobial activity against aac(6')-Ib-cr-negative Klebsiella pneumoniae SY22 harboring GyrA S83I, ParC S80I mutant, wild-type GyrB and qnrS genes by agar dilution method; assay type: functional; how it was run: as §1
# Klebsiella pneumoniae [4] = assay: Antimicrobial activity against aac(6')-Ib-cr-positive Klebsiella pneumoniae SY26 harboring GyrA S83I, ParC S80I mutant, wild-type GyrB and qnrB genes by agar dilution method; assay type: functional
# How it was run: (§2)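 MICs were determined on clinical isolates by CLSI agar dilution (M7-A7) and interpreted against CLSI M100-S17 breakpoints.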
# Klebsiella pneumoniae [5] = assay: Antimicrobial activity against aac(6')-Ib-cr-positive Klebsiella pneumoniae WH99 harboring wild-type GyrA, ParC, GyrB and qnrB genes by agar dilution method; assay type: functional; how it was run: as §2
# Klebsiella pneumoniae [6] = assay: Antimicrobial activity against aac(6')-Ib-cr-positive Klebsiella pneumoniae WH99T harboring qnrB gene by agar dilution method; assay type: functional
# How it was run: (§3)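 Transconjugants were made by conjugating a qnr/aac(6')-Ib-cr donor with azide-resistant E. coli J53. Selection used Trypticase soy agar with sodium azide 150 µg/ml and sulfamethoxazole 180 µg/ml. […] MICs were read by CLSI agar dilution (M7-A7) and interpreted per M100-S17.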
# Escherichia coli [7] = assay: Antimicrobial activity against aac(6')-Ib-cr-negative Escherichia coli PU12 harboring GyrA S83L mutant, wild-type GyrB, ParC and qnrS genes by agar dilution method; assay type: functional; how it was run: as §1
# Escherichia coli [8] = assay: Antimicrobial activity against aac(6')-Ib-cr-positive Escherichia coli FJ3 harboring GyrA S83L, ParC S80R mutant, wild-type GyrB and qnrB genes by agar dilution method; assay type: functional; how it was run: as §1
# Escherichia coli [9] = assay: Antimicrobial activity against aac(6')-Ib-cr-positive Escherichia coli FJ3T harboring wild-type GyrA, ParC, GyrB and qnrB genes by agar dilution method
# Citrobacter freundii [10] = assay: Antimicrobial activity against aac(6')-Ib-cr-positive Citrobacter freundii JN1T by agar dilution method; assay type: functional; how it was run: as §1
# Klebsiella pneumoniae [11] = assay: Antimicrobial activity against aac(6')-Ib-cr-positive Klebsiella pneumoniae JN132 harboring GyrA S83I, ParC S80I mutant, wild-type GyrB and qnrB genes by agar dilution method; assay type: functional; how it was run: as §2
# Klebsiella pneumoniae [12] = assay: Antimicrobial activity against aac(6')-Ib-cr-positive Klebsiella pneumoniae JN132T harboring qnrB gene by agar dilution method; assay type: functional; how it was run: as §3
# Klebsiella pneumoniae [13] = assay: Antimicrobial activity against aac(6')-Ib-cr-positive Klebsiella pneumoniae JN41 harboring GyrA S83I, ParC S80I mutant, wild-type GyrB and qnrB genes by agar dilution method; assay type: functional; how it was run: as §2
# Klebsiella pneumoniae [14] = assay: Antimicrobial activity against aac(6')-Ib-cr-positive Klebsiella pneumoniae JN41T harboring qnrB gene by agar dilution method; assay type: functional; how it was run: as §3
# Citrobacter freundii [15] = assay: Antimicrobial activity against aac(6')-Ib-cr-negative Citrobacter freundii JN64T harboring qnrA gene by agar dilution method; assay type: functional; how it was run: as §1
# Citrobacter freundii [16] = assay: Antimicrobial activity against aac(6')-Ib-cr-positive Citrobacter freundii JS33 harboring GyrA T83I mutant, wild-type ParC, GyrB, qnrA and qnrB genes by agar dilution method; assay type: functional; how it was run: as §1
# Enterobacter cloacae [17] = assay: Antimicrobial activity against aac(6')-Ib-cr-negative Enterobacter cloacae SH39 harboring GyrA S83I, ParC S80I mutant, wild-type GyrB and qnrA genes by agar dilution method; assay type: functional
# Enterobacter cloacae [18] = assay: Antimicrobial activity against aac(6')-Ib-cr-negative Enterobacter cloacae SH39T harboring qnrA gene by agar dilution method; assay type: functional
# Klebsiella pneumoniae [19] = assay: Antimicrobial activity against aac(6')-Ib-cr-negative Klebsiella pneumoniae SY22T harboring qnrS gene by agar dilution method; assay type: functional; how it was run: as §1
# Klebsiella pneumoniae [20] = assay: Antimicrobial activity against aac(6')-Ib-cr-positive Klebsiella pneumoniae SY26T harboring wild-type GyrA, ParC, GyrB and qnrB genes by agar dilution method; assay type: functional
# How it was run: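 Transconjugants were made by conjugating a qnr/aac(6')-Ib-cr donor with azide-resistant E. coli J53. MICs were read by CLSI agar dilution (M7-A7) and interpreted per M100-S17.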
# Citrobacter freundii [21] = assay: Antimicrobial activity against aac(6')-Ib-cr-positive Citrobacter freundii TJ15 harboring GyrA T83I, ParC S80I mutant, wild-type GyrB, qnrB genes by agar dilution method; assay type: functional; how it was run: as §1
# Citrobacter freundii [22] = assay: Antimicrobial activity against aac(6')-Ib-cr-positive Citrobacter freundii TJ15T harboring wild-type GyrA, ParC, GyrB genes by agar dilution method; assay type: functional; how it was run: as §1
# Enterobacter cloacae [23] = assay: Antimicrobial activity against aac(6')-Ib-cr-negative Enterobacter cloacae WH42 harboring wild-type GyrA, ParC, GyrB and qnrA genes by agar dilution method; assay type: functional
# Enterobacter cloacae [24] = assay: Antimicrobial activity against aac(6')-Ib-cr-negative Enterobacter cloacae WH42T harboring qnrA gene by agar dilution method; assay type: functional
# Enterobacter cloacae [25] = assay: Antimicrobial activity against aac(6')-Ib-cr-negative Enterobacter cloacae FJ61 harboring GyrA S83I, GyrA D87A, ParC S80I mutant, wild-type GyrB and qnrS genes by agar dilution method; assay type: functional
# Enterobacter cloacae [26] = assay: Antimicrobial activity against aac(6')-Ib-cr-negative Enterobacter cloacae FJ61T harboring qnrS gene by agar dilution method; assay type: functional
# Enterobacter cloacae [27] = assay: Antimicrobial activity against aac(6')-Ib-cr-positive Enterobacter cloacae FJ63 harboring GyrA S83I, GyrA D87A, ParC S80I mutant, wild-type GyrB and qnrS genes by agar dilution method; assay type: functional
# Enterobacter cloacae [28] = assay: Antimicrobial activity against aac(6')-Ib-cr-positive Enterobacter cloacae FJ63T harboring qnrS gene by agar dilution method; assay type: functional
# Enterobacter cloacae [29] = assay: Antimicrobial activity against aac(6')-Ib-cr-negative Enterobacter cloacae FJ67 harboring […] and qnrS genes by agar dilution method; assay type: functional
# Enterobacter cloacae [30] = assay: Antimicrobial activity against aac(6')-Ib-cr-negative Enterobacter cloacae FJ67T harboring qnrS gene by agar dilution method; assay type: functional
# Klebsiella pneumoniae [31] = assay: Antimicrobial activity against aac(6')-Ib-cr-positive Klebsiella pneumoniae GZ40 harboring GyrA S83I, ParC S80I mutant, wild-type GyrB and qnrB genes by agar dilution method; assay type: functional; how it was run: as §1
# Enterobacter cloacae [32] = assay: Antimicrobial activity against aac(6')-Ib-cr-negative Enterobacter cloacae GZ47 harboring qnrB and qnrS genes by agar dilution method; assay type: functional
# Enterobacter cloacae [33] = assay: Antimicrobial activity against aac(6')-Ib-cr-negative Enterobacter cloacae GZ47T harboring qnrB gene by agar dilution method; assay type: functional
# Enterobacter cloacae [34] = assay: Antimicrobial activity against aac(6')-Ib-cr-negative Enterobacter cloacae GZ51 harboring qnrA gene by agar dilution method; assay type: functional
# Enterobacter cloacae [35] = assay: Antimicrobial activity against aac(6')-Ib-cr-negative Enterobacter cloacae GZ51T harboring qnrA gene by agar dilution method; assay type: functional
# Citrobacter freundii [36] = assay: Antimicrobial activity against aac(6')-Ib-cr-positive Citrobacter freundii JN1 harboring GyrA T83I, ParC S80I mutant, wild-type GyrB and qnrA genes by agar dilution method; assay type: functional; how it was run: as §1
# Citrobacter freundii [37] = assay: Antimicrobial activity against aac(6')-Ib-cr-negative Citrobacter freundii JN64 harboring GyrA T83I, wild-type ParC, GyrB and qnrA genes by agar dilution method; assay type: functional; how it was run: as §1
# Citrobacter freundii [38] = assay: Antimicrobial activity against aac(6')-Ib-cr-positive Citrobacter freundii JS33T harboring qnrA gene by agar dilution method; assay type: functional; how it was run: as §1
molecule,measurement,setting,value
CO/N=C(\C(=O)N[C@@H]1C(=O)N2C(C(=O)[O-])=C(C[N+]3(C)CCCC3)CS[C@H]12)c1csc(N)n1,MIC,Escherichia coli [1],2 µg/mL
same,MIC,Citrobacter freundii [2],1 µg/mL
same,MIC,Klebsiella pneumoniae [3],1 µg/mL
same,MIC,Klebsiella pneumoniae [4],0.5 µg/mL
same,MIC,Klebsiella pneumoniae [5],2 µg/mL
same,MIC,Klebsiella pneumoniae [6],1 µg/mL
same,MIC,Escherichia coli [7],2 µg/mL
same,MIC,Escherichia coli [8],8 µg/mL
same,MIC,Escherichia coli [9],4 µg/mL
same,MIC,Citrobacter freundii [10],1 µg/mL
same,MIC,Klebsiella pneumoniae [11],2 µg/mL
same,MIC,Klebsiella pneumoniae [12],2 µg/mL
same,MIC,Klebsiella pneumoniae [13],2 µg/mL
same,MIC,Klebsiella pneumoniae [14],1 µg/mL
same,MIC,Citrobacter freundii [15],4 µg/mL
same,MIC,Citrobacter freundii [16],0.25 µg/mL
GENTAMICIN,MIC,Escherichia coli [1],1 µg/mL
same,MIC,Citrobacter freundii [2],1 µg/mL
same,MIC,Enterobacter cloacae [17],8 µg/mL
same,MIC,Enterobacter cloacae [18],4 µg/mL
same,MIC,Klebsiella pneumoniae [3],128 µg/mL
same,MIC,Klebsiella pneumoniae [19],32 µg/mL
same,MIC,Klebsiella pneumoniae [4],> 256 µg/mL
same,MIC,Klebsiella pneumoniae [20],> 256 µg/mL
same,MIC,Citrobacter freundii [21],256 µg/mL
same,MIC,Citrobacter freundii [22],1 µg/mL
same,MIC,Enterobacter cloacae [23],16 µg/mL
same,MIC,Enterobacter cloacae [24],8 µg/mL
same,MIC,Klebsiella pneumoniae [5],128 µg/mL
same,MIC,Klebsiella pneumoniae [6],128 µg/mL
same,MIC,Escherichia coli [7],2 µg/mL
same,MIC,Escherichia coli [8],128 µg/mL
same,MIC,Enterobacter cloacae [25],128 µg/mL
same,MIC,Enterobacter cloacae [26],1 µg/mL
same,MIC,Enterobacter cloacae [27],> 256 µg/mL
same,MIC,Enterobacter cloacae [28],> 256 µg/mL
same,MIC,Enterobacter cloacae [29],2 µg/mL
same,MIC,Enterobacter cloacae [30],1 µg/mL
same,MIC,Klebsiella pneumoniae [31],1 µg/mL
same,MIC,Enterobacter cloacae [32],256 µg/mL
same,MIC,Enterobacter cloacae [33],128 µg/mL
same,MIC,Enterobacter cloacae [34],> 256 µg/mL
same,MIC,Enterobacter cloacae [35],> 256 µg/mL
same,MIC,Citrobacter freundii [36],1 µg/mL
same,MIC,Citrobacter freundii [10],1 µg/mL
same,MIC,Klebsiella pneumoniae [11],> 256 µg/mL
same,MIC,Klebsiella pneumoniae [12],> 256 µg/mL
same,MIC,Klebsiella pneumoniae [13],1 µg/mL
same,MIC,Klebsiella pneumoniae [14],1 µg/mL
same,MIC,Citrobacter freundii [37],> 256 µg/mL
same,MIC,Citrobacter freundii [15],> 256 µg/mL
same,MIC,Citrobacter freundii [16],64 µg/mL
same,MIC,Citrobacter freundii [38],16 µg/mL

# — ChEMBL document CHEMBL1275556, “High prevalence of plasmid-mediated quinolone resistance genes qnr and aac(6')-Ib-cr in clinical isolates of Enterobacteriaceae from nine teaching hospitals in China” (2008)
